Source: PubChem BioAssay (The Scripps Research Institute Molecular Screening Center)
RORA inh: RORA (human) inhibition; P35398; CHO-K1 Gal4-RORA LBD luciferase reporter, luminescence; inhibition, % at 10 µM; hit rate 0.43% among 65,000; AID 561;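 active = inhibition above the mean of all tested compounds plus 3 SD, cut at about 52% in these data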;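 note: 0% = RORA-transfected cells with DMSO and 100% = mock-transfected cells lacking RORA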
Target sequence (P35398 whole entry, looked up, the tested form may be a part): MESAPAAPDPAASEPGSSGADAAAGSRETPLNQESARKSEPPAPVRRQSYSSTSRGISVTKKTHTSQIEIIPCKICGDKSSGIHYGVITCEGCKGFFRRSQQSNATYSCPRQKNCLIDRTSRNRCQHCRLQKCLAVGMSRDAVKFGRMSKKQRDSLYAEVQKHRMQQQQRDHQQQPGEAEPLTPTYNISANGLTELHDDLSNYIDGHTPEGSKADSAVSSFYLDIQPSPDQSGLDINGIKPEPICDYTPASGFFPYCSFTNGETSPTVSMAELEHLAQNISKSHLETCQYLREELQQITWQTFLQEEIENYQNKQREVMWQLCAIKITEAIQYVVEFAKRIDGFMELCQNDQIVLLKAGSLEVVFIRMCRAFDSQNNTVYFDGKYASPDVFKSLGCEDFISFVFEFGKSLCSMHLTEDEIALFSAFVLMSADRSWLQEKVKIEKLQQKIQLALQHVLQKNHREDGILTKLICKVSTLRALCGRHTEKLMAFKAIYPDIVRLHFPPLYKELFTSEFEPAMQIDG
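System: transiently transfected CHO-K1 cells, Gal4-DBD/human RORA-LBD fusion plus 5xGal4-luciferase reporter. Doses: one dose of 10 µM final. Timing: 20 h compound treatment, 37 °C. Measured by: luminescence. Evaluation: % inhibition of basal luciferase versus +RORA/-RORA DMSO controls. Benchmarks: mock-transfected cells as 100%, +RORA DMSO cells as 0%. Replicates: single test per compound.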
Numbers without * were called inactive. The full list was thinned out, with hits kept by preference.

SMILES	RORA inh
CCCCCn1c(CN2CCN(Cc3ccccc3)CC2)nc2c1c(=O)n(C)c(=O)n2C	12
O=C(OCc1nnc(-c2ccccc2)o1)c1ccc(S(=O)(=O)NCc2ccco2)cc1	18
CN1CCN(C(=O)CN(c2cccc(Cl)c2)S(=O)(=O)c2ccccc2)CC1	-48
CCCCS(=O)(=O)/C=C\C=C/S(=O)(=O)CCCC	91*
COc1ccc(-n2c(SCCC(=O)O)nnc2-c2ccncc2)cc1	7
Cc1cc(NC(=O)c2ccc3c(c2)OCCO3)no1	59*
CCOC(=O)NC(Nc1nc2ccccc2s1)(C(=O)OCC)C(F)(F)F (stereo not drawn)	-25
CCOC(=O)c1c(C)[nH]c(C(=O)C(C)OC(=O)c2cccc(OCc3c(C)noc3C)c2)c1C (stereo not drawn)	56*
Cc1cccc(-c2noc(Cc3ccccc3)n2)c1	-24
C=CCN(CC(=O)NCc1ccccc1)C(=O)c1csnn1	13
Brc1cccc(C2CC(c3ccccc3)n3nnnc3N2)c1 (stereo not drawn)	-5
Cn1nnc(NC(=O)CSc2ccc(Cl)cc2)n1	-10
O=C(Cn1c(=O)sc2ccccc21)NCc1ccco1	6
O=C(Nc1ncnc2c1ncn2C1OC(COC(=O)c2ccccc2)C(F)C1O)c1ccccc1 (stereo not drawn)	8
c1ccc(N2CCN(c3nc4cc5c(cc4s3)OCCO5)CC2)cc1	-77
CC(=O)NCCn1c(SCC(=O)NCC2CCCO2)nc2ccccc2c1=O (stereo not drawn)	6
CCn1c(NCc2ccccn2)nc2c1c(=O)n(C)c(=O)n2C	-2
O=C1CCn2nc(-c3ccc(Cl)cc3)cc2N1	-61
COc1cccc(C(=O)c2sc(NC(C)C)nc2N)c1	57*
CNc1oc(-c2ccc(Cl)cc2)nc1C#N	26
COc1ccc(NC(=O)c2cc3ccccc3o2)cc1	-53
CN(C)CCCN1C(=O)C(O)=C(C(=O)c2cccs2)C1c1ccccn1 (stereo not drawn)	0
Cn1nnc(NC(=O)CSc2nnnn2-c2ccc(F)cc2)n1	17
O=C(Cc1cn2ccsc2n1)NCCc1ccc(F)cc1	-14
O=C(COc1ccccc1Cl)Nc1ccc(Cl)cn1	-62
SMILES	RORA inh
O=C(NC1CCCCC1)C1CCN(S(=O)(=O)N2CCOCC2)CC1	20
c1ccc2nc(-c3nc4ccccc4[nH]3)ccc2c1	66*
O=C(Nc1ccccc1)OCc1ccccn1	-60
COC(=O)CCC(=O)N1CCc2cc(S(=O)(=O)N3CCc4ccccc43)ccc21	19
COCc1nc(-c2ccc(-c3ccc(OC)cc3)nc2OC)no1	-49
Cc1cc(C)n(-c2ccc3cccc(NS(C)(=O)=O)c3n2)n1	67*
CC(=O)c1sc(NC(=O)C2(F)C(F)(F)C(F)(F)C(F)(F)C(F)(F)C2(F)F)nc1C	90*
O=C(c1ccccc1)C(CCC(CN1CCOCC1)C(=O)c1ccccc1)CN1CCOCC1 (stereo not drawn)	56*
CCn1c(SCC(=O)c2c(N)n(C)c(=O)n(C)c2=O)nc2sc(C)c(C)c2c1=O	13
CCn1c2ccccc2c2cc(NC(=O)CSc3nnnn3-c3ccccc3)ccc21	63*
CCOc1ccc(-c2cc(C(=O)NCCCN3CCN(CC)CC3)c3ccccc3n2)cc1	-32
COc1ccc(S(=O)(=O)N2CCC(n3cnc4cc(C(F)(F)F)ccc43)CC2)cc1	18
O=C(Nc1ncnc2sc3c(c12)CCC3)c1ccco1	9
CCOC(=O)C1CCN(C(=O)CNS(=O)(=O)c2ccc(Br)s2)CC1	-10
CC(C)CCNC(=O)NC(=O)COc1ccccc1C#N	1
Cc1cc(NC(=O)C2CCN(S(=O)(=O)Cc3ccccc3)CC2)ccc1-n1cnnn1	0
CSc1cccc(NS(=O)(=O)c2cccc3nsnc23)c1	-16
CCOc1ccc(S(=O)(=O)N2CCN(Cc3ccccc3)CC2)c2cccnc12	3
COc1cccc(Nc2nc(-c3sc(N)nc3C)cs2)c1	-27
O=C(COC(=O)c1cc(=O)[nH]c2ccccc12)NC(=O)NC1CCCCC1	18
CCOc1ccc(-c2cc(CCCC(=O)NCCCOC)no2)cc1	58*
CS(=O)(=O)N(CC(=O)NCC1CCCO1)c1ccc(F)c(Cl)c1 (stereo not drawn)	6
COc1ccc(C(=O)Cn2c(N3CCOCC3)nc3ccccc32)cc1OC	19
CC(=O)OC1c2ccccc2C(=O)N1Cc1ccccc1Cl (stereo not drawn)	4
COc1cccc2sc(Nc3nc(-c4ccccn4)cs3)nc12	69*
SMILES	RORA inh
CCCCC(=O)Nc1cccc(NC(=O)c2ccc3c(c2)OCO3)c1	-16
Cc1ccc(C)n1/N=C1/NC(=O)CS1	10
C=CCOc1nc2c(c(=O)n(C)c(=O)n2C)n1Cc1ccc(Cl)cc1	58*
Cc1ccc(-c2nc3nc4ccccc4nc3n2Cc2ccco2)cc1	68*
Cc1ccc(-n2nnnc2SCC(=O)N2CCN(C(=O)c3ccco3)CC2)c(C)c1	1
N#Cc1c(NC(=O)CSc2ncnc3sccc23)oc(-c2ccco2)c1-c1ccco1	0
O=C(Nc1ccc(N2CCOCC2)c(Cl)c1)c1ncn[nH]1	-8
Cc1cc(C)n(-c2ncnc3c2oc2ccccc23)n1	10
Cn1nc(C(C)(C)C)cc1C(=O)NCc1ccc(N2CCCC2=O)cc1	86*
CN1CCN(S(=O)(=O)c2ccc(Br)s2)CC1	-63
Cc1ccc2c(=O)c(CN(C)C3CCN(C)CC3)c(C)[nH]c2c1C	18
c1ccc(-c2cnnc(N3CCCCC3)n2)cc1	-58
O=C(CCCc1c[nH]c2ccccc12)N1CCN(c2ccc(N3CCOCC3)nn2)CC1	6
CCOC(=O)c1cnc(SCC(=O)c2ccccc2)nc1N	-59
Cc1cc(C)n2nc(SCC(=O)NCc3ccco3)nc2n1	-10
Cc1nc2nc(-c3cccs3)cn2nc1C	-53
COc1ccc(Cc2nnc(NC(=O)Cc3cccs3)s2)cc1OC	-5
Cc1ccc(NC(=O)Cn2nc(C)c3ccccc3c2=O)cc1F	7
Cc1ccc(NC(=O)Cc2nn(C)c(=O)c3ccccc23)cc1F	76*
c1cncc(-c2nn3c(-c4ccncc4)nnc3s2)c1	-17
COc1ccc(-n2c(C)cc(C(=O)Cn3c(NCCO)nc4ccccc43)c2C)cc1	-13
COc1ccc(Cn2c(C3CC3)nc3ccc(NC(=O)c4ccco4)cc3c2=O)cc1	-44
COc1ccc(N2CCN(Cc3nc4c(c(=O)[nH]c(=O)n4C)n3Cc3cccc(Cl)c3)CC2)cc1	-11
Cc1ccc(-c2csc(N3CCC(NS(=O)(=O)c4ccc5c(c4)OCCO5)CC3)n2)cc1	70*
COc1ccc(C(=O)Nn2c(SCC(=O)NCC3CCCO3)nc3ccccc3c2=O)cc1 (stereo not drawn)	67*
SMILES	RORA inh
CC(C)(C)c1ccc(-c2nnc(SCC(=O)O)n2N)cc1	-8
O=C(CSc1nc2ccccc2[nH]1)N1CCCCC1	-52
CCCC(=O)Nc1nc(-c2ccc3c(c2)OCCO3)cs1	-63
COc1ccccc1-c1nnc(SCC(=O)Nc2nc(-c3ccccc3)cs2)n1C	-14
CC(C)=CCC(C)(C)CNC(=O)NC1CCCCC1	-5
CCc1ccccc1NC(=O)c1ccc(F)c(S(=O)(=O)N2CCC(C(N)=O)CC2)c1	10
O=C(CN1C(=O)c2ccccc2S1(=O)=O)NCCC1=CCCCC1	15
Cc1nc(NC(=O)C2CC3CCCC(C2)C3=O)sc1C (stereo not drawn)	-62
O=C(NCCOc1ccccc1)c1ccc2c(c1)OCO2	63*
